This note sets out measurements from ChEMBL document CHEMBL1125450, “Synthesis and in vitro characterization of novel amino terminally modified oxotremorine derivatives for brain muscarinic receptors” (J Med Chem, 1992).

The target in assay [1] is T1, Muscarinic acetylcholine receptor M1 (Rattus norvegicus, UniProt P08482).
T1 sequence (P08482 whole entry): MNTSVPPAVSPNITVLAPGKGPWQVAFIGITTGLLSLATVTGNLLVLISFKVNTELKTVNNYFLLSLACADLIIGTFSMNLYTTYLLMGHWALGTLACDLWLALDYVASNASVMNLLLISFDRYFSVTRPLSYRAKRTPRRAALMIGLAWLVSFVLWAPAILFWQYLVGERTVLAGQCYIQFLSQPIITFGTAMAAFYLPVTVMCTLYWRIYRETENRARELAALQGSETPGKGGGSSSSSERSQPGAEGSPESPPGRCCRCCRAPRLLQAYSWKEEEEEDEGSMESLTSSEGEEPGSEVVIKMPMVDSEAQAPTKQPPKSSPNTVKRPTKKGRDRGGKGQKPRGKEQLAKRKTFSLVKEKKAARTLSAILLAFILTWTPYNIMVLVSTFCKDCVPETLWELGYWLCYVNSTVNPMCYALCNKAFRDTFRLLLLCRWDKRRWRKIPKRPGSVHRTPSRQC
As to the kind of experiment: Compound was evaluated for its binding affinity towards M1 receptor in rat cortex.

In assay [2] the target is T2, Muscarinic acetylcholine receptor M2 (Rattus norvegicus, UniProt P10980).
T2 sequence (P10980 whole entry): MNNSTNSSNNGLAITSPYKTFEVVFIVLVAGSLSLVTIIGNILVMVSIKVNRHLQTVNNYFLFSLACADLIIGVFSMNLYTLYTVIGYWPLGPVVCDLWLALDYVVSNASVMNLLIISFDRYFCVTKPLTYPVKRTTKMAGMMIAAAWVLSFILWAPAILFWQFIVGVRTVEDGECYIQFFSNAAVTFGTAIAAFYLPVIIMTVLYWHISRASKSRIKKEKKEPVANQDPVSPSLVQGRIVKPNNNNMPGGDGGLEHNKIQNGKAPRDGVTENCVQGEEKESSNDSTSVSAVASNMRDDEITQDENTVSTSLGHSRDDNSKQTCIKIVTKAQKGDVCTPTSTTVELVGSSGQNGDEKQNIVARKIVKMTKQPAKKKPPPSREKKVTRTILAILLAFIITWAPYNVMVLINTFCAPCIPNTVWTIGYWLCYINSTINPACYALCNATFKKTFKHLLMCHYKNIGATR
As to the kind of experiment: Compound was evaluated for its binding affinity towards M2 receptor in rat brainstem. The assay is classed as tissue-based, Brain.

Assay [3] deals with T1, Muscarinic acetylcholine receptor M1. As to the kind of experiment: Compound was evaluated for its binding affinity towards muscarinic acetylcholine receptor in rat cortex. An outline of the steps: (§1)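 Rat fronto-parietal cortex homogenised 1:200 w/v in 50 mM Na-K phosphate, pH 7.4; 0.5 mg tissue competed against [3H]pirenzepine (6 nM) for 1 h at 25 °C, filtered on polyethylenimine-treated GF/B. Nonspecific binding with 10 µM atropine. IC50 converted to Ki by Cheng-Prusoff.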

The target of assay [4] is T3, Muscarinic acetylcholine receptor M1 (Rattus norvegicus) (UniProt P08482).
T3 sequence (whole entry): T1 sequence (P08482 whole entry)
As to the kind of experiment: Intrinsic activity against Muscarinic acetylcholine receptor M1 in rat cortex (activity expressed as % response of that produced by carbachol). The assay is classed as functional. The method in brief: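 Dissociated male Sprague-Dawley rat cortex, rejuvenated in oxygenated Krebs-Henseleit (final step with 10 mM Li+), labeled 60 min at 37 °C with [3H]inositol. Compound at 1 mM added for 60 min under 95% O2/5% CO2; [3H]inositol 1-phosphate isolated on Dowex. Response scaled to 1 mM carbachol PI hydrolysis (100%).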

Assay [5] has as its target T2, Muscarinic acetylcholine receptor M2. As to the kind of experiment: Compound was evaluated for its binding affinity towards muscarinic acetylcholine receptor M2 in rat brainstem. The assay is classed as tissue-based, Brain. The method in brief:
(§2)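 Rat pons-medulla homogenised 1:200 w/v in 50 mM sodium phosphate, pH 7.4; 0.5 mg tissue with 0.2 nM [3H]QNB and varying unlabeled ligand, 75 min at 25 °C. IC50 corrected to Ki by Cheng-Prusoff.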

Assay [6] addresses T4, Muscarinic acetylcholine receptor M2 (Rattus norvegicus) (UniProt P10980).
T4 sequence (whole entry): T2 sequence (P10980 whole entry)
As to the kind of experiment: Intrinsic activity against muscarinic acetylcholine receptor M2 in rat striatum (activity expressed as % response of that produced by carbachol). The assay is classed as functional, tissue-based. An outline of the steps: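 Dissociated rat striatum prelabeled 45 min at 37 °C with [3H]adenine, then 30 min with 1.5 mM IBMX before 10 µM forskolin plus 100 µM compound for 10 min; stopped with TCA, [3H]cAMP by ion-exchange columns. Inhibition of cAMP scaled to that of 100 µM carbachol (100%).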

The target in assay [7] is T1, Muscarinic acetylcholine receptor M1. As to the kind of experiment: Compound was evaluated for its binding affinity towards Muscarinic acetylcholine receptor M1 in rat cortex. The method in brief: as §1
Assay [8] addresses T2, Muscarinic acetylcholine receptor M2. As to the kind of experiment: Compound was evaluated for its binding affinity towards Muscarinic acetylcholine receptor M2 in rat brainstem. The assay is classed as tissue-based, Brain. The method in brief: as §2

For the compound `O=C1CCCN1CC#CC[C@@H]1CCCCN1`, the Ki in assay [1] turned out to be 27.6 µM; in assay [2], 15.8 µM.
The matching figures for `O=C1CCCN1CC#CC[C@H]1CCCN1`: 3.07 µM and 2.46 µM.
With `CNCC#CCN1CCCC1=O`, the inhibition constant Ki is 65.5 µM in assay [3] and 38.1 µM in assay [5]. Also, the figures for the Response in assay [4] and in assay [6] were 5.7% and 36.3%, respectively.
For the compound `CCN(C)CC#CCN1CCCC1=O`, the Ki worked out at 2.69 µM in assay [3] and 0.813 µM in assay [5]. Besides, the values for the Response in assay [4] and in assay [6] were 2.75% and 91.6%, respectively.
Regarding `CN1CCC[C@H]1CC#CCN1CCCC1=O`, the Ki in assay [1] stood at 10.5 µM; in assay [2], 10.8 µM.
For `CN(C)CC#CCN1CCCC1=O`, the values for the inhibition constant Ki in assay [7] and in assay [8] were 15.9 µM and 0.926 µM, respectively.
For `CN1CCCC[C@@H]1CC#CCN1CCCC1=O`, the inhibitory constant (Ki) was determined as 1.2 µM in assay [1] and 3.66 µM in assay [2].
As for `CN1CCC[C@@H]1CC#CCN1CCCC1=O`, the Ki in assay [1] is 5.46 µM; in assay [2], 5.86 µM.
For `O=C1CCCN1CC#CC[C@@H]1CCCN1`, in that order: 40.5 µM and 5.64 µM.
Turning to `O=C1CCCN1CC#CC[C@H]1CCCCN1`, the inhibition constant (Ki) in assay [1] is 3.03 µM; in assay [2] it was 0.636 µM.
As to `CN1CCCC[C@H]1CC#CCN1CCCC1=O`, the Ki came out at 5.38 µM in assay [1] and 7.06 µM in assay [2].
As to `O=C1CCCN1CC#CCN1CCCC1` [OXOTREMORINE], the Ki in assay [3] was found to be 0.196 µM; in assay [5] it was 0.084 µM. The compound further came in with a Response in assay [4] of 13.7%.
With `O=C1CCCN1CC#CCN1CCC1`, the inhibition constant (Ki) in assay [3] amounted to 2.25 µM; in assay [5], 0.0274 µM. Further, the Response was 46.2% in assay [4] and 105% in assay [6].
